Laboratory results from ChEMBL document CHEMBL1150303, “Synthesis, in vitro antibacterial and carbonic anhydrase II inhibitory activities of N-acylsulfonamides using silica sulfuric acid as an efficient catalyst under both solvent-free and heterogeneous conditions” (2008).
In brackets after ≈: the same amount, converted by molar mass.

What was measured:
Format in all cases: functional
Escherichia coli = test: Antibacterial activity against Escherichia coli isolate by conventional agar dilution method
How it was run: (§1)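 Inoculum: 3–5 colonies suspended to 0.5 McFarland, then diluted 1000-fold to 1.5 · 10⁵ CFU/mL. Compounds dissolved in DMSO, diluted with water to stock, then serially doubled in Mueller–Hinton broth to 1000, 512, 256, 128, 64, 32, 16, 8, 4 and 2 in a 12-well series. Equal volumes of dilution and bacterial suspension were combined. DMSO-only medium served as solvent control. Sulfamethoxazole was the reference.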

Enterococcus faecium = test: Antibacterial activity against Enterococcus faecium isolate by conventional agar dilution method; how it was run: as §1
Klebsiella pneumoniae = test: Antibacterial activity against Klebsiella pneumoniae isolate by conventional agar dilution method; how it was run: as §1
Staphylococcus aureus [1] = test: Antibacterial activity against Staphylococcus aureus isolate by conventional agar dilution method; how it was run: as §1
Staphylococcus aureus [2] = test: Antibacterial activity against Staphylococcus aureus […] by conventional agar dilution method; how it was run: as §1
Pseudomonas aeruginosa = test: Antibacterial activity against Pseudomonas aeruginosa ATCC 27853 by conventional agar dilution method; how it was run: as §1

| SMILES | MIC (Escherichia coli) [µg/mL] | MIC (Enterococcus faecium) [µg/mL] | MIC (Klebsiella pneumoniae) [µg/mL] | MIC (Staphylococcus aureus [1]) [µg/mL] | MIC (Staphylococcus aureus [2]) [µg/mL] | MIC (Pseudomonas aeruginosa) [µg/mL] |
| --- | --- | --- | --- | --- | --- | --- |
| Cc1ccc(S(=O)(=O)NC(=O)c2ccccc2)cc1 | 64 (≈ 232 µM) | 128 (≈ 465 µM) | 256 (≈ 930 µM) | 256 (≈ 930 µM) | 256 (≈ 930 µM) | 256 (≈ 930 µM) |
| CC(=O)NS(=O)(=O)c1ccccc1 | > 1000 | > 1000 | > 1000 | > 1000 | > 1000 | > 1000 |
| O=C(NS(=O)(=O)c1ccccc1)c1ccccc1 | 256 (≈ 980 µM) | 256 (≈ 980 µM) | 256 (≈ 980 µM) | 500 (≈ 1910 µM) | 256 (≈ 980 µM) | 256 (≈ 980 µM) |
| Cc1cc(NS(=O)(=O)c2ccc(N)cc2)no1 [SULFAMETHOXAZOLE] | 2 (≈ 7.9 µM) | 4 (≈ 15.8 µM) | 8 (≈ 31.6 µM) | 4 (≈ 15.8 µM) | 2 (≈ 7.9 µM) | 8 (≈ 31.6 µM) |
| CCC(=O)NS(=O)(=O)c1ccc(C)cc1 | 128 (≈ 563 µM) | 64 (≈ 282 µM) | 500 (≈ 2200 µM) | 128 (≈ 563 µM) | 64 (≈ 282 µM) | 500 (≈ 2200 µM) |
| CCCCC(=O)NS(=O)(=O)c1ccc(C)cc1 | > 1000 | > 1000 | > 1000 | > 1000 | > 1000 | > 1000 |
| CCCCC(=O)NS(=O)(=O)c1ccccc1 | > 1000 | > 1000 | > 1000 | > 1000 | > 1000 | > 1000 |
| CS(=O)(=O)NC(=O)c1ccccc1 | 256 (≈ 1280 µM) | 256 (≈ 1280 µM) | 500 (≈ 2510 µM) | 256 (≈ 1280 µM) | 500 (≈ 2510 µM) | 500 (≈ 2510 µM) |
| CCC(=O)NS(=O)(=O)c1ccccc1 | 256 (≈ 1200 µM) | 64 (≈ 300 µM) | 256 (≈ 1200 µM) | 256 (≈ 1200 µM) | 128 (≈ 600 µM) | 500 (≈ 2340 µM) |
